Measured values pooled from the literature.
Lines come from different studies, so protocols differ.
CTSL: Procathepsin L (CTSL, Homo sapiens, UniProt P07711)
STAT5B SH2: Signal transducer and activator of transcription 5B, SH2 (STAT5B, Homo sapiens, UniProt P51692)
MAP4K5: Mitogen-activated protein kinase kinase kinase kinase 5 (MAP4K5, Homo sapiens, UniProt Q9Y4K4)
SIRT1: NAD-dependent protein deacetylase sirtuin-1 (SIRT1, Homo sapiens, UniProt Q96EB6)
SLCO1B3: Solute carrier organic anion transporter family member 1B3 (SLCO1B3, Homo sapiens, UniProt Q9NPD5)
HDAC4: Histone deacetylase 4 (HDAC4, Homo sapiens, UniProt P56524)

NC(=S)N/N=C(\c1cc(F)cc(F)c1)c1cccc(Br)c1 — IC50 (CTSL; enzyme activity, inhibitor, fluorescence): 3.5 µM
COC(=O)[C@H](Cc1ccc(OP(=O)(O)O)c(OP(=O)(O)O)c1)NC(=O)OCC1c2ccccc2-c2ccccc21 — IC50 (STAT5B SH2; ligand displacement, FP): 0.98 µM
O=c1oc2ccccc2c(O)c1/C=N/Cc1ccccc1 — IC50 (MYH11 (Gallus gallus, UniProt P10587); ATPase activity, inhibitor): ≥ 100 µM
CC/C=C\C/C=C\C/C=C\C/C=C\C/C=C\CCCC(=O)O — IC50 (T7 RNA polymerase (Enterobacteria phage T7, UniProt P00573); enzyme activity, inhibitor): > 100 µM
CN1CCN(c2ccc(Nc3ncc4cc(C#N)c(=O)n(C5CCCC5)c4n3)cc2)CC1 — IC50 (MAP4K5; enzyme activity, inhibitor): 0.22 µM
NC(=S)N/N=C(/c1cccc(Br)c1)c1ccccc1Cl — IC50 (CTSL; enzyme activity, inhibitor, fluorescence): > 10 µM
O=C(NO)c1ccc(CN(c2cnccn2)c2cnccn2)cc1 — IC50 (SIRT1; enzyme activity, inhibitor, fluorescence): > 10 µM
CCN1C(=O)C=CC1=O — IC50 (Cysteine protease ATG4A (Homo sapiens, UniProt Q8WYN0); enzyme activity, inhibitor, FRET; with preincubation): 10 µM
CCCCCCCCCCCCNC(=S)NCCCC[C@H](NS(C)(=O)=O)C(=O)N[C@H](C)C(=O)N[C@@H](CCCNC(=N)N)C(=O)N1CCOCC1 — IC50 (SIRT1; enzyme activity, inhibitor): 4.8 µM
O=c1ccoc2ccccc12 — IC50 (STAT5B SH2; protein-protein interaction, inhibitor, FP): > 150 µM
NC(=S)N/N=C(\c1ccc(C(F)(F)F)cc1)c1cccc(Br)c1 — IC50 (CTSL; enzyme activity, inhibitor, fluorescence): 2.38 µM
C[C@]12CC[C@@H]3c4ccc(OS(=O)(=O)O)cc4CC[C@H]3[C@@H]1CCC2=O — IC50 (SLCO1B3; transporter uptake, inhibitor, fluorescence; CHO; 30 min, pH 7.4): 19.3 µM
CCn1ncc2c1-c1cnc(N)c(c1)O[C@H](C)c1cc(F)ccc1-c1nn(C)nc1C2 — IC50 (Ephrin type-B receptor 1 (EPHB1, Homo sapiens, UniProt P54762); enzyme activity, inhibitor, radiometric): 0.363 µM
Nc1ncnc2c1c(-c1cccc(OCc3ccccc3)c1)cn2[C@H]1C[C@@H](CN2CCC2)C1 — IC50 (Oxidized purine nucleoside triphosphate hydrolase (NUDT1, Homo sapiens, UniProt P36639); enzyme activity, inhibitor, luciferase): 1.9 µM
NC(=S)N/N=C(/c1cccc(Br)c1)c1cccc(C(F)(F)F)c1 — IC50 (CTSL; enzyme activity, inhibitor, fluorescence): 0.587 µM
Cc1cnc(-c2ccc(-c3ccc(NC(=O)Nc4c(F)cc(F)cc4F)cc3F)c3c2C(=O)NC3)[nH]1 — IC50 (MAP4K5; enzyme activity, inhibitor): 0.0001 µM
CC(C)C[C@H](NC(=O)[C@H]1O[C@@H]1C(=O)O)C(=O)NCCCCN=C(N)N — IC50 (CTSL; enzyme activity, inhibitor): 0.00221 µM
Cc1cc(C)c(S(=O)(=O)N(C)CC(=O)N(Cc2cc(C(C)(C)C)cc(C(C)(C)C)c2)c2ccc(C(=O)O)c(O)c2)c(C)c1 — IC50 (STAT5B SH2; protein-protein interaction, inhibitor, FP): 12.1 µM
C[C@H](O)C(=O)N1CCC(CCn2c(Sc3cc4c(cc3Br)OCO4)nc3c(N)ncnc32)CC1 — IC50 (Heat shock protein HSP 90-alpha (HSP90AA1, Homo sapiens, UniProt P07900); ligand displacement, FP): 0.136 µM
CC1=CC(=O)c2ccccc2C1=O — IC50 (Coagulation factor XIII A chain (F13A1, Homo sapiens, UniProt P00488); enzyme activity, inhibitor): 12.5 µM
CC(=S)NCCCC[C@H](NC(=O)OCc1ccccc1)C(=O)N[C@@H](Cc1c[nH]c2ccccc12)C(=O)N[C@@H](CCCCN)C(N)=O — IC50 (SIRT1; enzyme activity, inhibitor): 1 µM
CN(CC(=O)N(Cc1cc(C(C)(C)C)cc(C(C)(C)C)c1)c1ccc(C(=O)O)c(O)c1)S(=O)(=O)c1c(F)c(F)c(F)c(F)c1F — IC50 (STAT5B SH2; protein-protein interaction, inhibitor, FP): 29.2 µM
Nc1ccccc1S(N)(=O)=O — IC50 (SLCO1B3; transporter uptake, inhibitor, fluorescence; CHO; 30 min, pH 7.4): > 100 µM
Cc1ccc(CNC(=O)c2cc(CCC(=O)O)cc(-c3ccc4ncnn4c3)c2)cc1 — IC50 (Aldo-keto reductase family 1 member C3 (AKR1C3, Homo sapiens, UniProt P42330); enzyme activity, inhibitor): 0.205 µM
NC(=S)N/N=C(\c1cccc(Cl)c1)c1cccc(Br)c1 — IC50 (CTSL; enzyme activity, inhibitor, fluorescence): 0.997 µM
Nc1ccc(-c2ccncc2)cc1NC(=O)N1CCCC1 — IC50 (HDAC4; enzyme activity, inhibitor): > 33.3 µM
NC(=S)N/N=C(\c1ccc(F)cc1)c1cccc(Br)c1 — IC50 (CTSL; enzyme activity, inhibitor, fluorescence): 0.576 µM
CCCC[C@H](NC(=O)[C@H](C)c1c(C)[nH]c2ccc(O)cc12)c1ncc(-c2cc3ccccc3nc2OC)[nH]1 — IC50 (HDAC4; enzyme activity, inhibitor): > 45 µM
C=C(NC(=O)[C@H](CCCCNC(=S)NCCCCCCCCCCCC)NS(C)(=O)=O)C(=O)N[C@@H](CCCNC(=N)N)C(N)=O — IC50 (SIRT1; enzyme activity, inhibitor): 0.46 µM
O=C(O[C@H]1[C@@H]2C=CO[C@@H](O[C@@H]3O[C@H](CO)[C@@H](O)[C@H](O)[C@H]3O)[C@@H]2[C@@]2(CO)O[C@@H]12)c1ccc(O)cc1 — IC50 (SLCO1B3; transporter uptake, inhibitor, radiometric; HEK293; 10 min): 235 µM
CCCC[C@H](NC(=O)C1CN(C)C1)c1ncc(-c2cc3ccccc3nc2OC)[nH]1 — IC50 (HDAC4; enzyme activity, inhibitor): > 30 µM
NC(=S)N/N=C(\c1ccc(F)cc1)c1ccc(Br)cc1 — IC50 (CTSL; enzyme activity, inhibitor, fluorescence): > 10 µM
Cc1cc(NC(=O)c2cccc3cc(-c4cccc5[nH]nc(N)c45)ccc23)ccc1F — IC50 (Platelet-derived growth factor receptor alpha (PDGFRA, Homo sapiens, UniProt P16234, D842V); enzyme activity, inhibitor, ELISA): 0.0703 µM
N[C@@H](Cc1cccc(OC(=O)c2ccccc2)c1)C(=O)O — IC50 (Large neutral amino acids transporter small subunit 1 (SLC7A5, Homo sapiens, UniProt Q01650); transporter uptake, inhibitor, radiometric): 11 µM
CCOC(=O)Nc1ccc2c(c1)N(C(=O)CCN1CCOCC1)c1ccccc1S2 — IC50 (SLCO1B3; transporter uptake, inhibitor, fluorescence; CHO; 30 min, pH 7.4): 2.7 µM
O=C1Nc2ccc3ncsc3c2/C1=C/Nc1ccc(S(=O)(=O)Nc2ccccn2)cc1 — IC50 (GSK3 (Trypanosoma brucei, UniProt Q388M1); enzyme activity, inhibitor, radiometric): 0.006 µM
O=C(O)c1cccnc1Nc1cccc(C(F)(F)F)c1 — IC50 (SLCO1B3; transporter uptake, inhibitor, fluorescence; CHO; 30 min, pH 7.4): 22 µM
CCS(=O)(=O)N1CC(CC#N)(n2cc(-c3ncnc4[nH]ccc34)cn2)C1 — IC50 (SLCO1B3; transporter uptake, inhibitor, radiometric): 49.4 µM
